Data: ChEMBL document CHEMBL1148785, “Second generation tetrahydroquinoline-based protein farnesyltransferase inhibitors as antimalarials” (J Med Chem, 2007)

Key:
[1] = test system: Plasmodium falciparum; assay: Inhibition of Plasmodium falciparum protein farnesyltransferase at 50 nM by scintillation proximity assay
[2] = test system: Plasmodium falciparum; assay: Inhibition of Plasmodium falciparum protein farnesyltransferase at 5 nM by scintillation proximity assay
[3] = test system: Plasmodium falciparum; assay: Inhibition of Plasmodium falciparum protein farnesyltransferase at 0.5 nM by scintillation proximity assay
[4] = test system: Plasmodium falciparum; assay: Antimalarial activity against Plasmodium falciparum 3D7; assay type: functional; conditions: Plasmodium falciparum, 3D7; read-out: ED50 (the source's name)
Summary of the method: (§1)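 Asynchronous culture in type A+ erythrocytes at 0.5% parasitemia and 0.5% hematocrit, grown in RPMI-1640 with 20% heat-inactivated human A+ plasma. Compound was serially diluted from a top final 5 µM, with DMSO vehicle as 100% growth. Plates ran 48 h at 37 °C under 5% CO2/5% O2/90% N2, then [3H]-hypoxanthine (0.3 µCi) for 24 h. Filter-harvested counts were corrected for the uninfected-RBC background. ED50 by linear regression; duplicates averaged.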

[5] = test system: Plasmodium falciparum; assay: Antimalarial activity against Plasmodium falciparum K1; assay type: functional; conditions: Plasmodium falciparum, K1; read-out: ED50 (the source's name); summary of the method: as §1

| SMILES | inhibition [1] | inhibition [2] | inhibition [3] | EC50 [4] | EC50 [5] |
| --- | --- | --- | --- | --- | --- |
| Cn1cnc(S(=O)(=O)N(Cc2ncoc2-c2ccccc2)C2Cc3cc(C#N)ccc3N(Cc3cncn3C)C2)c1 (stereo not given) | 92% | 20% | 0% | 490 nM | 890 nM |
| CN(C1Cc2cc(-c3ccccc3)ccc2N(Cc2cn(C)cn2)C1)S(=O)(=O)c1cn(C)cn1 (stereo not given) | 88% | 38% | 10% | > 5000 nM | > 5000 nM |
| Cn1cnc(S(=O)(=O)N(CCOc2cccc3c2OCCO3)C2Cc3cc(C#N)ccc3N(Cc3cncn3C)C2)c1 (stereo not given) | 99% | 91% | 12% | 355 nM | 350 nM |
| Cn1cncc1CN1CC(N(Cc2ccc(S(C)(=O)=O)cc2)S(=O)(=O)c2ccccc2Cl)Cc2cc(C#N)ccc21 (stereo not given) | 99% | 87% | 16% | 400 nM | 800 nM |
| Cc1c(S(=O)(=O)N(Cc2ccc(S(C)(=O)=O)cc2)C2Cc3cc(C#N)ccc3N(Cc3cncn3C)C2)ncn1C (stereo not given) | 92% | 70% | 23% | 320 nM | 450 nM |
| Cn1cnc(S(=O)(=O)N(CCNC(=O)OC(C)(C)C)C2Cc3cc(C#N)ccc3N(Cc3cncn3C)C2)c1 (stereo not given) | 99% | 90% | 28% | 460 nM | 75 nM |
| COC(=O)N1CCC(CN(C2Cc3cc(C#N)ccc3N(Cc3cncn3C)C2)S(C)(=O)=O)CC1 (stereo not given) | 66% | 5% | 0% | 2700 nM | > 5000 nM |
| C/C=C/C=C\C=C\CN(C1Cc2cc(C#N)ccc2N(Cc2cncn2C)C1)S(=O)(=O)c1ccccn1 (stereo not given) | 98% | 87% | 32% | 700 nM | 700 nM |
| Cn1cncc1CN1CC(N(Cc2ccccc2F)S(C)(=O)=O)Cc2cc(C#N)ccc21 (stereo not given) | 51% | 7% | 0% | 600 nM | > 5000 nM |
| COC(=O)N1CCC(CN(C2Cc3cc(C#N)ccc3N(S(=O)(=O)c3cncn3C)C2)S(=O)(=O)c2ccccn2)CC1 (stereo not given) | 0% | 0% | 0% | > 5000 nM | 3200 nM |
| Cn1cncc1CN1CC(N(Cc2cccc3cccnc23)S(=O)(=O)c2ccccn2)Cc2cc(C#N)ccc21 (stereo not given) | 88% | 46% | 17% | 1740 nM | 1320 nM |
| Cn1cnc(CN2CC(N(CC(=O)NC(C)(C)C)S(C)(=O)=O)Cc3cc(-c4ccccc4)ccc32)c1 (stereo not given) | 2% | 0% | 0% | > 5000 nM | > 5000 nM |
| CC(C)NC(=O)c1ccc2c(c1)CC(N(CC(=O)NC(C)(C)C)S(=O)(=O)c1cn(C)cn1)CN2Cc1cncn1C (stereo not given) | 46% | 7% | 14% | 4000 nM | 2600 nM |
| Cn1cncc1CN1CC(N(CCC2(C)OCC(C)(C)CO2)S(=O)(=O)c2ccccn2)Cc2cc(C#N)ccc21 (stereo not given) | 95% | 66% | 18% | 440 nM | 240 nM |
| CSCCC(=O)N(Cc1ccccc1F)C1Cc2cc(C#N)ccc2N(Cc2cncn2C)C1 (stereo not given) | 52% | 9% | 0% | 270 nM | 450 nM |
| Cc1cc(=O)n(CCCCN(C2Cc3cc(C#N)ccc3N(Cc3cncn3C)C2)S(=O)(=O)c2ccccn2)c(=O)n1C (stereo not given) | 90% | 51% | 0% | 350 nM | 200 nM |
| Cn1cnc(CN2CC(N(CC(=O)NC(C)(C)C)S(=O)(=O)c3cccs3)Cc3cc(-c4ccccc4)ccc32)c1 (stereo not given) | 10% | 1% | 4% | 3500 nM | > 5000 nM |
| Cc1nc(C)c(S(=O)(=O)N(CC(=O)NC(C)(C)C)C2Cc3cc(C#N)ccc3N(Cc3cncn3C)C2)s1 (stereo not given) | 0% | 3% | 2% | > 5000 nM | > 5000 nM |
| Cn1cnc(S(=O)(=O)N2CCC(CN(C3Cc4cc(C#N)ccc4N(Cc4cncn4C)C3)S(=O)(=O)c3ccccn3)CC2)c1 (stereo not given) | 92% | 20% | 60% | 700 nM | 650 nM |
| Cn1cncc1CN1CC(N(CCOc2cccc3c2OCCO3)S(=O)(=O)c2ccccn2)Cc2cc(C#N)ccc21 (stereo not given) | 88% | 41% | 10% | 810 nM | 1450 nM |
| Cn1cnc(CN2CC(N(CC(=O)NC(C)(C)C)S(=O)(=O)c3ccccn3)Cc3cc(-c4ccccc4)ccc32)c1 (stereo not given) | 11% | 6% | 6% | > 5000 nM | 3000 nM |
| Cn1cncc1CN1CC(N(CCCN)S(=O)(=O)c2ccccn2)Cc2cc(C#N)ccc21 (stereo not given) | 32% | 7% | 0% | > 5000 nM | > 5000 nM |
| Cn1cncc1CN1CC(N(CCNC(=O)OC(C)(C)C)S(=O)(=O)c2ccccn2)Cc2cc(C#N)ccc21 (stereo not given) | 91% | 48% | 9% | 230 nM | 240 nM |
| Cn1cnc(CN2CC(N(CC(=O)NC(C)(C)C)S(=O)(=O)c3ccccc3)Cc3cc(-c4ccccc4)ccc32)c1 (stereo not given) | 8% | 0% | 0% | 2800 nM | 2800 nM |
| CCN(CCCCN(C1Cc2cc(C#N)ccc2N(Cc2cncn2C)C1)S(=O)(=O)c1ccccn1)C(=O)OC(C)(C)C (stereo not given) | 92% | 52% | 6% | 1250 nM | 2600 nM |
| Cc1noc(C)c1CN(C1Cc2cc(C#N)ccc2N(Cc2cncn2C)C1)S(=O)(=O)c1ccccn1 (stereo not given) | 96% | 93% | 17% | 144 nM | 965 nM |

Now those with a lower EC50 [4], led by results:

| inhibition [1] | inhibition [2] | inhibition [3] | EC50 [4] | EC50 [5] | SMILES |
| --- | --- | --- | --- | --- | --- |
| 98% | 56% | 94% | 75 nM | 55 nM | CCS(=O)(=O)N1CCC(CN(C2Cc3cc(C#N)ccc3N(Cc3cncn3C)C2)S(=O)(=O)c2ccccn2)CC1 (stereo not given) |
| 99% | 89% | 31% | 135 nM | 100 nM | COC(=O)N1CCC(CN(C2Cc3cc(C#N)ccc3N(Cc3cncn3C)C2)S(=O)(=O)c2cccc3nonc23)CC1 (stereo not given) |
| 100% | 99% | 82% | 6 nM | 10 nM | Cn1cnc(S(=O)(=O)N(Cc2ccc(S(C)(=O)=O)cc2)C2Cc3cc(C#N)ccc3N(Cc3cncn3C)C2)c1 (stereo not given) |
| 99% | 99% | 66% | 20 nM | < 20 nM | Cn1cnc(S(=O)(=O)N(Cc2ccc3c(c2)OCCS3(=O)=O)C2Cc3cc(C#N)ccc3N(Cc3cncn3C)C2)c1 (stereo not given) |
| 97% | 96% | 54% | 78 nM | 75 nM | Cn1cnc(S(=O)(=O)N(Cc2ccc(C(F)(F)F)o2)C2Cc3cc(C#N)ccc3N(Cc3cncn3C)C2)c1 (stereo not given) |
| 100% | 97% | 49% | 35 nM | < 20 nM | COC(=O)N1CCC(CN(C2Cc3cc(C#N)ccc3N(Cc3cncn3C)C2)S(=O)(=O)c2ncn(C)c2C)CC1 (stereo not given) |
| 98% | 81% | 22% | 120 nM | 600 nM | Cn1cncc1CN1CC(N(CCc2ccccc2F)S(=O)(=O)c2ccccn2)Cc2cc(C#N)ccc21 (stereo not given) |
| 100% | 98% | 46% | 25 nM | < 20 nM | Cc1noc(C)c1CN(C1Cc2cc(C#N)ccc2N(Cc2cncn2C)C1)S(=O)(=O)c1cn(C)cn1 (stereo not given) |
| 97% | 36% | 90% | 50 nM | 50 nM | CC(C)OC(=O)N1CCC(CN(C2Cc3cc(C#N)ccc3N(Cc3cncn3C)C2)S(=O)(=O)c2ccccn2)CC1 (stereo not given) |
| 99% | 65% | 0% | 87 nM | 60 nM | Cn1cnc(S(=O)(=O)N(CCN2CCCC2=O)C2Cc3cc(C#N)ccc3N(Cc3cncn3C)C2)c1 (stereo not given) |
| 100% | 96% | 39% | 60 nM | 75 nM | COC(=O)N1CCC(CN(C2Cc3cc(C#N)ccc3N(Cc3cncn3C)C2)S(=O)(=O)c2cn(C)c(C)n2)CC1 (stereo not given) |
| 100% | 100% | 84% | < 20 nM | < 20 nM | Cn1cncc1CN1CC(N(Cc2ccc(S(C)(=O)=O)cc2)S(=O)(=O)c2cncn2C)Cc2cc(C#N)ccc21 (stereo not given) |
| 99% | 89% | 17% | 70 nM | 210 nM | Cn1cnc(S(=O)(=O)N(Cc2cccnc2)C2Cc3cc(C#N)ccc3N(Cc3cncn3C)C2)c1 (stereo not given) |
| 99% | 81% | 24% | 138 nM | 105 nM | COC(=O)N1CCC(CN(C2Cc3cc(C#N)ccc3N(Cc3cncn3C)C2)S(=O)(=O)c2ccc3c(c2)OCCCO3)CC1 (stereo not given) |
| 98% | 93% | 43% | 50 nM | 70 nM | COC(=O)N1CCC(CN(C2Cc3cc(C#N)ccc3N(Cc3cncn3C)C2)S(=O)(=O)c2ccccc2)CC1 (stereo not given) |
